A selection: hits, their analogues and other compounds. The true share with any hit is near 1.2%.
CSN inh: blocks human CSN-mediated cullin deneddylation; Q92905; Purified CSN, SCF-Nedd8-OG deneddylation, fluorescence polarization; inhibition, % at 12.5 µM; 360,000 compounds, 0.38% hits; AID 651999;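 active means pattern-corrected inhibition above about 35%, with an unprinted fluorescence ratio check between 0.5 and 1.5, limit read from the data, passing the limit was not always enough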
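Material: purified human Csn5 enzyme expressed in HEK293T cells / Medium: Tris buffer pH 7.5, NaCl, DTT, Tween-20, trehalose, ovalbumin / Compound dosing: 12.5 µM single point / Schedule: 90 min incubation of compound, enzyme and substrate at room temperature / Signal: fluorescence polarization of the substrate / Control set: no-enzyme wells high, enzyme-with-substrate wells low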
HNF4A DNA FP: change in binding of human HNF4 alpha to DNA; 360,000 compounds, 0.3% hits; activity change, % at 10 µM; HNF4a-FITC DNA binding, fluorescence polarization, 1 h; P41235; in the data active means activity change above about 30%, passing the limit was not always enough
Target sequence (P41235 whole entry, looked up): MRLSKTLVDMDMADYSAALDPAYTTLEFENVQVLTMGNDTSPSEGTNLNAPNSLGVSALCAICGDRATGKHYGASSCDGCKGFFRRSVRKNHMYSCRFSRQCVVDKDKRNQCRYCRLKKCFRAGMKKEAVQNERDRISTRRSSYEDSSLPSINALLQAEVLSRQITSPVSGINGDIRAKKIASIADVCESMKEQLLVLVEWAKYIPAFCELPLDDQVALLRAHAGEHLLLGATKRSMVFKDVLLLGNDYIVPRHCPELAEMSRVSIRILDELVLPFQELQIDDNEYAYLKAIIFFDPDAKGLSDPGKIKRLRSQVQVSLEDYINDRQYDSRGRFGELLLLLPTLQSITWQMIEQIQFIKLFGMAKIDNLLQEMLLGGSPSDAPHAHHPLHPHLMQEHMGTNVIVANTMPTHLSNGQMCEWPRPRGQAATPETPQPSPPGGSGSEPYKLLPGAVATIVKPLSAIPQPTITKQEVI
Rtt109 Vps75: C. albicans Rtt109 histone acetyltransferase inhibition; Q5AAJ8; purified Rtt109/Vps75, ThioGlo CoA-SH fluorescence, 4 h; inhibition, % at 34.9 µM; 330,000 compounds, 0.16% hits;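 active means inhibition of at least 50% in every replicate; inconclusive means best replicate reaches 50% inhibition but some replicates fall short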
TPT1 inhibitor: blocks Candida albicans tRNA 2'-phosphotransferase; recombinant caTPT1, FP RNA substrate dephosphorylation; 300,000 compounds, 0.81% hits; AID 1962; inhibition, % at 5 µM;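 active means inhibition above the mean of all tested compounds plus 3 SD, set per screening campaign, cut at about 24% in these data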
TPT1 inh confirm: confirmation of Candida albicans TPT1 inhibitors. 2,400 compounds, 74% hits. inhibition, % at 5 µM. recombinant caTPT1, fluorescence polarization, RNase T1 coupled. AID 2149. shares compounds with TPT1 inhibitor;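 active means inhibition above the primary screen limit, the mean inhibition of all tested compounds plus 3 SD, cut at about 25% in these data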
RNase T1 inh: counter-screen for TPT1 inhibitors: inhibitors of Aspergillus oryzae RNase T1. RNase T1 cleavage, fluorescence polarization, 1536-well. inhibition, % at 5 µM. AID 2153. 2,400 compounds, 83% hits. shares compounds with TPT1 inhibitor;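 active means inhibition above the solvent-only control well mean plus 3 SD, limit set per screening run, cut at about 23% in these data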;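 further: inhibitors block cleavage so intact labeled substrate keeps polarization high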
Target sequence (P00651 whole entry, looked up): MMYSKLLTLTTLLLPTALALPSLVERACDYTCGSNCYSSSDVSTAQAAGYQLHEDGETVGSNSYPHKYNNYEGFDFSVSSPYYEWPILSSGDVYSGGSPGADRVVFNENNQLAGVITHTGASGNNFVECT
Hits are given with their value; n = inactive; u = inconclusive; x = no result shown; + = active, no number.

SMILES	CSN inh	HNF4A DNA FP	Rtt109 Vps75	TPT1 inhibitor	TPT1 inh confirm	RNase T1 inh
CSc1nc(-c2ccc(N(C)C)cc2)c(C#N)c(=O)n1C	n	n	n	31	41	52
CN(C)S(=O)(=O)c1cccc(-c2nn(-c3ccccc3)cc2/C=C2\SC(=S)NC2=O)c1	n	58.5	n	74.7	n	32.9
O=C(NCC(F)(F)F)C1C(=O)Nc2ccccc2C(=O)N1Cc1ccccc1 (centres undefined)	n	n	x	x	x	x
CCOC(=O)C1=CCN(S(=O)(=O)c2ccc(Cl)cc2)C1c1ccc(C)cc1 (centres undefined)	n	n	x	x	x	x
Cn1cccc1/C=C1\CCC/C(=C\c2cccn2C)C1=O	n	n	n	192.4	194.4	171.3
CCCc1cc(C(=O)N2CCCC(Nc3ccc(C)c(C)c3)C2)n(C)n1 (centres undefined)	n	n	n	n	x	x
COc1ccc(/C=C2/SC(=S)N(Cc3ccccc3)C2=O)cc1O	n	n	n	x	x	x
NS(=O)(=O)c1ccc(Nc2ccc([N+](=O)[O-])c3nonc23)cc1	n	n	n	38	48	62
CCN(CC)c1ccc(C=Nc2ccccc2)c(O)c1	n	n	n	n	x	x
O=C(COC(=O)c1c(F)cccc1F)NC(=O)NCc1ccccc1	n	n	x	x	x	x
C=CCN1C(=O)/C(=C/c2ccc(-c3ccc(F)cc3)o2)SC1=S	n	n	n	81	115	120
CN1/C(=C\C=C2/SC(=S)NC2=O)C(C)(C)c2ccccc21	n	n	n	106	111	106
O=c1[nH]cnc2sc3c(c12)CCN(Cc1ccccc1)C3	n	n	n	n	x	x
Nc1c(C(=O)c2ccccc2)sc2nsc(SCCN3CCOCC3)c12	n	n	x	57.7	63.0	72.2
CC(C)CS(=O)(=O)C1=NSC2=NC(=O)/C(=C\c3ccc(OC(=O)c4ccco4)cc3)C(=N)N21	n	n	n	n	x	x
COCCn1c(SCc2nc3sc(C(=O)OC)c(C)c3c(=O)[nH]2)nc2ccccc21	n	n	n	25.9	n	33.0
CCCCn1c(N)c(N(CCOC)C(=O)C(C)N2C(=O)c3ccccc3C2=O)c(=O)[nH]c1=O (centres undefined)	n	n	n	n	x	x
O=C(CSc1nnc(SCc2cccc3ccccc23)s1)N/N=C/c1c[nH]c2ccccc12	n	n	n	n	x	x
CCc1ccccc1NC(=S)NCCSc1ccc(Cl)cc1	n	n	n	+	n	n
Cc1ccc2c(c1)S/C(=C\c1cccc[n+]1C)N2CCO	n	n	n	n	x	x
CCC(=O)N1CCN(c2ccc(NC(=S)NC(=O)c3cccc([N+](=O)[O-])c3)cc2)CC1	n	n	u	n	x	x
NC(Cc1ccc(Cl)cc1)c1csc(Nc2ccc(-c3ccccc3)nn2)n1 (centres undefined)	n	n	x	x	x	x
Nc1cc2c(cc1Br)-c1ccccc1C2=NO	n	n	n	x	x	x
CN1CCc2nc(NC(=O)c3cccc(OC(F)F)c3)sc2C1	n	49	n	60	26	33
O=C1/C(=C/c2ccc(Br)cc2)Oc2cc(O)ccc21	n	n	x	63	77	79
SMILES	CSN inh	HNF4A DNA FP	Rtt109 Vps75	TPT1 inhibitor	TPT1 inh confirm	RNase T1 inh
Cc1ccc2c(CSc3nc4ccccc4c(=O)n3CCCO)cc(=O)oc2c1C	n	n	n	32	n	n
CN1CCc2c(sc3nc(SCC(N)=O)n(-c4ccccc4)c(=O)c23)C1	n	n	n	45	104	109
COCc1cn(-c2nc3ccccc3s2)nn1	n	n	x	x	x	x
O=S(=O)(Nc1nc2ccccc2nc1Nc1ccc2c(c1)OCCO2)c1cccs1	51	48	n	78	90	96
COc1cccc(OCc2nn3c(=O)c(-c4ccccc4)nnc3s2)c1	n	n	n	x	x	x
CCN(CC)c1nc2ccccc2nc1C(C#N)C(=O)NCCCOC (centres undefined)	n	n	n	n	x	x
COc1ccc(C(=O)CCC(=O)Nc2cc(Cl)c(O)c(Cl)c2)cc1	n	n	x	n	x	x
CCOc1ccc(C2=C/C(=C/c3cccnc3)C(=O)O2)cc1	n	n	x	82.6	69.1	78.3
CCOC(=O)C1CCCN(C2=NC(=O)/C(=C/c3ccc(OC)cc3)S2)C1 (centres undefined)	n	n	n	n	x	x
CSc1nsc(/C=C/Nc2ccc(F)cc2F)c1C#N	n	42	n	54	72	89
O=C(Nc1c(-c2ccccc2)[nH][nH]c1=O)c1cccs1	n	n	x	x	x	x
COc1cc(/C=C(/C#N)C(=O)NC(C)c2ccccc2)cc(OC)c1O (centres undefined)	n	n	n	66	107	108
CCN(CC)c1ccc(C=Nc2ccc(C)cc2)c(O)c1	n	n	n	n	x	x
CCc1cc(=O)oc2cc(C)c(CN3CCCCC3)c(O)c12	n	n	n	n	x	x
CCOc1ccc(/C=C/C(=O)c2c(O)cc(C)oc2=O)cc1	n	n	n	45.3	n	n
COc1cc(/C=C(\C#N)c2ccccn2)cc(OC)c1O	n	n	n	56	72	76
O=C(C1=C(O)C(=O)N(c2ncccn2)C1c1ccc(Cl)cc1)c1ccco1 (centres undefined)	n	n	n	n	x	x
O=C(Cc1ccccc1)Nc1ccc(N2CCCC2)cc1	n	n	n	35.8	n	26.4
O=C(CC[C@H]1O[C@@H](n2ccc(=O)[nH]c2=O)[C@H](O)[C@@H]1O)N[C@@H](Cc1ccccc1)C(=O)NCC1CCCO1 (some centres undefined)	n	n	x	x	x	x
CC(=O)c1cc(NC(=O)c2cccc(C(F)(F)F)c2)c(=O)oc1/C=C/N(C)C	n	n	n	117.0	121.6	127.8
CC(=O)N1c2ccc3ccccc3c2C2C=CCC2C1c1ccc(Br)cc1 (centres undefined)	x	x	x	36	n	n
CN(C)CCC1CCN(c2cc(C#N)c(C#N)cc2[N+](=O)[O-])CC1	n	n	n	118.9	n	n
COC(=O)c1ccc(NC(=O)CCN2C(=O)C3C4CCC(C4)C3C2=O)cc1 (centres undefined)	n	n	n	n	x	x
O=C(N/N=C/c1cc(Br)cc(Br)c1O)c1ccncc1	x	x	x	89.2	77.4	83.2
COc1cc(/C=C2/C(=O)ON=C2C)cc(Cl)c1O	n	n	n	42	101	113
Cc1cc(C(=O)O)ccc1-n1c(C)cc(/C=C(/C#N)C(=O)Nc2ccccc2)c1C	n	n	n	n	x	x
COc1ccc(NC(=O)[C@@H]2[C@@H]3C(=O)N(C4CCCCC4)C(=O)[C@@H]3C3c4ccccc4C=CN32)cc1 (some centres undefined)	n	n	n	43	50	54
Cc1cc(=O)[nH]c2nnc(-c3ccc(Cl)cc3)n12	n	n	n	n	x	x
COC(=O)c1ccc(C(=O)Nc2ccc(N)cc2N)cc1	n	n	n	108	n	n
Cn1nnnc1SCC(=O)Nc1nc2c(F)c(F)c(F)cc2s1	n	n	n	x	x	x

Bioassay records as filed in PubChem BioAssay.
